Results as given in ChEMBL document CHEMBL4028840, “6-Nitro-2,3-dihydroimidazo[2,1-b][1,3]thiazoles: Facile synthesis and comparative appraisal against tuberculosis and neglected tropical diseases” (Bioorg Med Chem Lett, 2017).
≈ marks a conversion by molar mass, not a printed value.

Legend:
[1] = system: Mycobacterium tuberculosis; test: Anti-tubercular activity against Mycobacterium tuberculosis H37Rv ATCC 27294 after 10 days under hypoxic condition by low-oxygen recovery assay; format: functional
Procedure, shortened: (§1)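 M. tuberculosis H37Rv MIC measured in two assays: aerobic growth by MABA and hypoxic exposure by LORA. Each value is the mean of ≥2 independent determinations.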

[2] = system: Mycobacterium tuberculosis; test: Anti-tubercular activity against Mycobacterium tuberculosis H37Rv ATCC 27294 after 7 days under aerobic condition by microplate alamar blue assay; format: functional; conditions: Mycobacterium tuberculosis, H37Rv ATCC 27294, 168 h; read-out: MIC; procedure, shortened: as §1
Leishmania infantum = test: Anti-parasitic activity against Leishmania infantum MHOM/MA(BE)/67 amastigotes infected in mouse primary peritoneal macrophages after 5 days by giemsa staining based microscopic method; format: functional; conditions: Leishmania infantum, MHOM/MA(BE)/67, 120 h
Procedure, shortened: (§2)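 IC50 for growth inhibition of L. infantum, T. cruzi and T. brucei parasites, or for cytotoxicity toward human lung fibroblasts (MRC-5). Values are means of two or more independent experiments.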

Trypanosoma cruzi = test: Anti-parasitic activity against Trypanosoma cruzi Tulahuen CL2 infected in human MRC5 cells after 7 days by chlorophenol red […]-D-galactopyranoside dye based assay; format: functional, cell-based; procedure, shortened: as §2
[3] = system: Trypanosoma brucei brucei; test: Anti-parasitic activity against Trypanosoma brucei brucei Squib-427 after 72 hrs by resazurin dye based fluorescence assay; format: functional; procedure, shortened: as §2
[4] = Cytotoxicity against human MRC5 SV2 cells after 72 hrs by resazurin dye based fluorescence assay; format: cell-based; conditions: Homo sapiens, MRC-5 SV2, 72 h; procedure, shortened: as §2
Vero = test: Cytotoxicity against African green monkey Vero cells after 72 hrs by MTS/PMS assay; format: cell-based; conditions: Chlorocebus sabaeus
Procedure, shortened: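 VERO mammalian cells exposed for 72 h. Cytotoxicity IC50 comes from a single test.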

[5] = Solubility in water at pH 7 after 15 mins by HPLC method; format: physicochemical; conditions: for solubility at 0.25 h: water, pH 7
Procedure, shortened: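 Solubility measured at 20 °C by HPLC, in water (pH 7) or 0.1 M HCl (pH 1).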

[6] = Stability in pooled human liver microsomes assessed as compound remaining measured after 1 hr; format: ADME, microsome; conditions: read-out: Stability
[7] = Stability in CD-1 mouse liver microsomes assessed as compound remaining measured after 1 hr; format: ADME, microsome; conditions: read-out: Stability
[8] = system: Mycobacterium tuberculosis; test: Anti-tubercular activity against Mycobacterium tuberculosis infected in BALB/c mouse assessed as reduction in lung colony forming units at 100 mg/kg, po administered via gavage for 5 days each week for 3 weeks measured after 1 day post last dose relative to PA-824; format: functional
Procedure, shortened: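 Mouse model of acute TB infection. Oral dosing at 100 mg/kg daily, 5 days per week, for 3 weeks. Read-out is fold reduction in lung CFU, expressed as a ratio to the fold CFU reduction from the reference nitroimidazole run alongside.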

[9] = Mycobacterium tuberculosis, H37Rv ATCC 27294, 240 h, read-out: MIC
[10] = Trypanosoma cruzi, Tulahuen CL2, MRC5, 168 h
[11] = Trypanosoma brucei, Squib-427, 72 h

SMILES | MIC [1, 9] | MIC [2] | IC50 (Leishmania infantum) | IC50 (Trypanosoma cruzi; [10]) | IC50 [3, 11] | IC50 [4] | IC50 (Vero) | solubility at 0.25 h [5] | remaining at 1 h [6] | remaining at 1 h [7] | fold change (FC) [8] | solubility ([5]; buffer, pH 7, 0.25 h) | MIC [1] | IC50 (Trypanosoma cruzi) | IC50 [3]
CC1(COCc2ccc(-c3ccc(OC(F)(F)F)cc3)cc2)Cn2cc([N+](=O)[O-])nc2S1 (centres undefined) | > 64 µM | 1.4 µM (≈ 0.652 µg/mL) | 56 µM | 0.14 µM | 2.8 µM | > 64 µM |  |  |  |  |  |  |  |  | 
CC1(COCc2ccc(OC(F)(F)F)cc2)Cn2cc([N+](=O)[O-])nc2[S+]1[O-] (stereo in doubt; 18) | > 128 µM |  | > 64 µM | 1.6 µM | > 64 µM | > 64 µM |  |  |  |  |  |  |  |  | 
CC1(CO)Cn2cc([N+](=O)[O-])nc2S1 (centres undefined) | > 128 µM | 10 µM (≈ 2.15 µg/mL) |  |  |  |  |  |  |  |  |  |  |  |  | 
C[C@@]1(COCc2ccc(OC(F)(F)F)cc2)Cn2cc([N+](=O)[O-])nc2S1 | 51 µM (≈ 19.9 µg/mL) | 6.1 µM (≈ 2.38 µg/mL) | > 64 µM | 1.6 µM | > 64 µM | > 64 µM | 52 µM |  |  |  |  |  |  |  | 
CC1(COCc2ccc(OC(F)(F)F)cc2)Cn2cc([N+](=O)[O-])nc2S1 (centres undefined) | 7.9 µM (≈ 3.08 µg/mL) | 0.24 µM (≈ 0.0934 µg/mL) | 57 µM | 0.67 µM | 56 µM | > 64 µM |  | 2.4 µg/mL (≈ 6.16 µM) |  |  |  |  |  |  | 
O=[N+]([O-])c1cn2c(n1)SC(COCc1ccc(OC(F)(F)F)cc1)C2 (centres undefined) | 15 µM (≈ 5.63 µg/mL) | 4.4 µM (≈ 1.65 µg/mL) | 64 µM | 0.87 µM | > 64 µM | > 64 µM | > 128 µM |  |  |  |  |  |  |  | 
O=[N+]([O-])c1cn2c(n1)SC(COc1ccc(Oc3ccccc3)cc1)C2 (centres undefined) | 29 µM (≈ 10.7 µg/mL) | > 128 µM | 56 µM | 1.6 µM | 11 µM | 56 µM | > 128 µM |  |  |  |  |  |  |  | 
CC1(COc2ccc(OC(F)(F)F)cc2)Cn2nc(Br)nc2S1 (centres undefined) | > 128 µM | 24 µM (≈ 9.85 µg/mL) | > 64 µM | 6.2 µM | 34 µM | 42 µM | 89 µM |  |  |  |  |  |  |  | 
C[C@]1(COc2ccc(N3CCC(Oc4ccc(OC(F)(F)F)cc4)CC3)cc2)Cn2cc([N+](=O)[O-])nc2O1 |  |  |  |  |  |  |  |  | 71% | 87% | 68 |  |  |  | 
CC1(COc2ccc(OC(F)(F)F)cc2)Cn2nc([N+](=O)[O-])nc2S1(=O)=O (centres undefined) | 27 µM (≈ 11 µg/mL) | 2.2 µM (≈ 0.898 µg/mL) | 1.3 µM | 1.3 µM | 2.1 µM | 0.42 µM | 46 µM |  |  |  |  |  |  |  | 
CC1(COc2ccc(-c3ccc(OC(F)(F)F)cc3)cc2)Cn2cc([N+](=O)[O-])nc2O1 (centres undefined) |  |  |  |  |  |  |  |  |  |  | 115 | 0.41 µg/mL (≈ 0.942 µM) |  |  | 
CC1(COc2ccc(Oc3ccccc3)cc2)Cn2cc([N+](=O)[O-])nc2S1 (centres undefined) | 5.3 µM (≈ 2.03 µg/mL) | 0.76 µM (≈ 0.291 µg/mL) | > 64 µM | 0.14 µM | > 64 µM | > 64 µM | > 128 µM |  |  |  |  |  |  |  | 
CC1(COc2ccc(Oc3ccccc3)cc2)Cn2cc([N+](=O)[O-])nc2O1 (centres undefined) | 24 µM (≈ 8.82 µg/mL) | 0.79 µM (≈ 0.29 µg/mL) |  | 1.9 µM | 28 µM | > 64 µM |  |  |  |  |  |  |  |  | 
CC1(COCc2ccc(-c3ccc(C(F)(F)F)cc3)cc2)Cn2cc([N+](=O)[O-])nc2S1 (centres undefined) | > 64 µM | 1.1 µM (≈ 0.494 µg/mL) | 56 µM | 0.04 µM | 1.1 µM | > 64 µM |  |  |  |  |  |  |  |  | 
O=[N+]([O-])c1cn2c(n1)SC(COc1ccc(OC(F)(F)F)cc1)C2 (centres undefined) | 8.2 µM (≈ 2.96 µg/mL) | 4.5 µM (≈ 1.63 µg/mL) | > 64 µM | 0.85 µM | > 64 µM | > 64 µM | > 128 µM |  |  |  |  |  |  |  | 
CC1(COc2ccc(-c3ccc(OC(F)(F)F)cc3)cc2)Cn2cc([N+](=O)[O-])nc2S1 (centres undefined) | > 128 µM | 0.063 µM (≈ 0.0284 µg/mL) | 45 µM | 0.085 µM | > 64 µM | > 64 µM | > 128 µM | 0.25 µg/mL (≈ 0.554 µM) | 84% | 75% | 5.7 |  |  |  | 
CC1(COc2ccc(OC(F)(F)F)cc2)Cn2cc([N+](=O)[O-])nc2S1(=O)=O (centres undefined) | 15 µM (≈ 6.11 µg/mL) | 14 µM (≈ 5.7 µg/mL) | > 64 µM | 1.8 µM | > 64 µM | > 64 µM | > 128 µM |  |  |  |  |  |  |  | 
CC1(COc2ccc(Oc3ccccc3)cc2)Cn2cc([N+](=O)[O-])nc2[S+]1[O-] (stereo in doubt; 39) |  |  | 55 µM |  |  | 53 µM | > 128 µM |  |  |  |  |  | >128 µM | 0.19 µM | 0.36 µM
